Each structure is given as a SMILES string.

The subject of data set [1] is Brain. As to the kind of experiment: Drug uptake in Kunming mouse brain […] iv ibuprofen administered as single dose by HPLC analysis relative to ibuprofen. The format is ADME, organism-based. The following applies: in vivo.
Data set [2] has as its system Brain. Kind of data set: Drug uptake in Kunming mouse brain assessed as concentration efficiency […] iv ibuprofen administered as single dose by HPLC analysis relative to ibuprofen. The format is ADME, organism-based. The settings on record: in vivo.
The nature of data set [3]: Chemical stability of compound in phosphate buffer assessed as first order rate constant of disappearance of drug at pH 2.21 by HPLC analysis. In kind it is physicochemical. The essentials:
(§1)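 Methanol solution of compound mixed into 4 ml phosphate buffer (pH 2.21, 5.86, 7.33 or 7.88), held at 37 °C; samples taken at 0, 1, 3, 6, 12, 24 h and analysed by reverse-phase HPLC (methanol/water 70:30, pH 2.86, UV 219 nm). Pseudo-first-order Kdisapp from linear regression of ln peak area against time in hours; t1/2 derived from it.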

The nature of data set [4]: Chemical stability of compound in phosphate buffer assessed as first order rate constant of disappearance of drug at pH 5.86 by HPLC analysis. In kind it is physicochemical. The essentials:
as §1

Data set [5] is described as follows: Chemical stability of compound in phosphate buffer assessed as first order rate constant of disappearance of drug at pH 7.33 by HPLC analysis. In kind it is physicochemical. The essentials:
as §1

Data set [6] is described as follows: Chemical stability of compound in phosphate buffer assessed as first order rate constant of disappearance of drug at pH 7.88 by HPLC analysis. In kind it is physicochemical. The gist of the method:
as §1

Data set [7] can be described thus: Chemical stability of compound in phosphate buffer assessed as half life at pH 2.21 by HPLC analysis. The format is physicochemical. The gist of the method: as §1
A short description of data set [8]: Chemical stability of compound in phosphate buffer assessed as half life at pH 5.86 by HPLC analysis. The format is physicochemical. The essentials: as §1
Data set [9] in a line: Chemical stability of compound in phosphate buffer assessed as half life at pH 7.33 by HPLC analysis. In kind it is physicochemical. The essentials: as §1
Data set [10] in a line: Chemical stability of compound in phosphate buffer assessed as half life at pH 7.88 by HPLC analysis. The format is physicochemical. The gist of the method: as §1
Data set [11] can be described thus: Metabolic stability in mouse plasma assessed as first order rate constant of disappearance of drug by HPLC analysis. The format is ADME, cell-free. The gist of the method: (§2)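 Incubation in mouse plasma extract or brain homogenate at 37 °C; remaining compound measured by HPLC (UV 219 nm). Pseudo-first-order Kdisapp from linear regression of ln peak area against time in minutes; half-life derived from it.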

In data set [12] the test system is Brain. Kind of data set: Metabolic stability in mouse brain assessed as first order rate constant of disappearance of drug by HPLC analysis. In kind it is ADME, tissue-based. The gist of the method:
as §2

Data set [13] can be described thus: Metabolic stability in mouse plasma assessed as compound half life by HPLC analysis. In kind it is ADME, cell-free. The gist of the method:
as §2

A short description of data set [14]: Metabolic stability in mouse brain assessed as compound half life by HPLC analysis. In kind it is ADME, tissue-based. The gist of the method: as §2
Data set [15] has as its system Brain. Kind of data set: AUC (0 to t) in Kunming mouse brain […] iv ibuprofen administered as single dose by HPLC analysis. In kind it is ADME, organism-based. The following applies: in vivo.
Data set [16] is described as follows: AUC (0 to t) in Kunming mouse blood at 48 mmol/g, iv administered as single dose by HPLC analysis. In kind it is ADME, organism-based.
Data set [17] is described as follows: Mean residence time in Kunming mouse blood at 48 mmol/g, iv administered as single dose by HPLC analysis. In kind it is ADME, organism-based.
Data set [18] can be described thus: Cmax in Kunming mouse blood at 48 mmol/g, iv administered as single dose by HPLC analysis. In kind it is ADME, organism-based. Also on record: dose 48 mmol/g, route intravenous.
Data set [19] is described as follows: Tmax in Kunming mouse blood at 48 mmol/g, iv administered as single dose by HPLC analysis. The format is ADME, organism-based.
Data set [20] concerns Brain. As to the kind of experiment: AUC (0 to t) in Kunming mouse brain at 48 mmol/g, iv administered as single dose by HPLC analysis. The format is ADME, organism-based. The following applies: in vivo.
Data set [21] is described as follows: Cmax in Kunming mouse brain at 48 mmol/g, iv administered as single dose by HPLC analysis. In kind it is ADME, organism-based. More on the design: dose 48 mmol/g, route intravenous.
The nature of data set [22]: Tmax in Kunming mouse brain at 48 mmol/g, iv administered as single dose by HPLC analysis. In kind it is ADME, organism-based.

In the case of `C/C(=C(\CCOC(=O)C(C)c1ccc(CC(C)C)cc1)SSCc1ccccc1)N(C=O)CC(=O)OCC(OC(=O)C(C)c1ccc(CC(C)C)cc1)C1OC(=O)C(O)=C1O` (configuration not stated), the Ratio with Brain [1] is recorded as 4.072; in the data set with Brain [2], 7.461. In addition, the K in data set [3] stood at 1.29 ×10⁻² /hr; in data set [4] it was 2.89 ×10⁻² /hr; in data set [5], 4.27 ×10⁻² /hr; in data set [6], 6.87 ×10⁻² /hr; in the data set on Brain [12], 5.46 ×10⁻² /min. In addition, the half-life (commonly how long it takes for the measured level to halve) in data set [7] is 53.9 h; in data set [8], 23.9 h; in [9] it was 16.2 h; in data set [10] it was 10.1 h; in data set [13], 0.463 h; in [14], 0.212 h. Also, the k el in data set [11] was 0.000307 s⁻¹. In the data set with Brain [15], this molecule registered an AUCt of 7557.692 µg·min/g.

With `CC(C)Cc1ccc(C(C)C(=O)OCC(OC(=O)C(C)c2ccc(CC(C)C)cc2)C2OC(=O)C(O)=C2O)cc1` (configuration not stated), the Ratio in the data set with Brain [1] is listed as 3.516; with Brain [2] it was 4.965. For the same molecule, the K was found to be 1.76 ×10⁻² /hr in data set [3]; 3.66 ×10⁻² /hr in [4]; 5.58 ×10⁻² /hr in data set [5]; 8.65 ×10⁻² /hr in data set [6]; 2.48 ×10⁻² /min in the data set on Brain [12]. For the same molecule, the half-life is 39.5 h in data set [7]; 18.9 h in data set [8]; 12.4 h in data set [9]; 8.1 h in data set [10]; 0.737 h in data set [13]; 0.465 h in data set [14]. In addition, the k el in data set [11] is 0.000262 s⁻¹. In addition, the AUCt in the data set with Brain [15] worked out at 6526.7422 µg·min/g.

As to `CC(C)Cc1ccc(C(C)C(=O)O)cc1` (configuration not stated) [IBUPROFEN], the exposure AUC(0-t) (usually the area under the concentration-time curve up to a stated or last time point) in [16] was 56800 ng·h/mL. Further, the mean residence time MRT (as a rule, a mean duration of stay, worked out from the concentration-time curve) in data set [17] came to 78.9 h. For the same molecule, the figures for the Cmax in data set [18] and in [21] were 28400 ng/mL and 10700 ng/g, respectively. Further, the Tmax – broadly, the time at which the peak concentration occurs – in data set [19] is 6.67 min; in data set [22] it was 0.417 h. The molecule further gave an AUCt with Brain [20] of 1856.215 µg·min/g.

As to `CC(C)Cc1ccc(C(C)C(=O)OC(CO)C2OC(=O)C(O)=C2O)cc1` (configuration not stated), the Ratio in the data set on Brain [1] is 2.254; in the data set on Brain [2], 4.194. The K in data set [3] came out at 1.61 ×10⁻² /hr; in data set [4], 3.36 ×10⁻² /hr; in data set [5] it was 4.3 ×10⁻² /hr; in data set [6] it was 7.15 ×10⁻² /hr; with Brain [12] it was 4.16 ×10⁻² /min. In addition, the half-life was 43 h in [7]; 20.6 h in data set [8]; 16.1 h in data set [9]; 9.7 h in [10]; 0.857 h in data set [13]; 0.278 h in data set [14]. The k el in data set [11] was 0.000225 s⁻¹. The AUCt in the data set on Brain [15] is 4183.3895 µg·min/g.

As for `CC(C)Cc1ccc(C(C)C(=O)OCC(O)C2OC(=O)C(O)=C2O)cc1` (configuration not stated), the figures for the Ratio with Brain [1] and in the data set with Brain [2] were 2.03 and 2.619, respectively. The K was found to be 1.73 ×10⁻² /hr in data set [3]; 3.76 ×10⁻² /hr in data set [4]; 4.67 ×10⁻² /hr in [5]; 8.42 ×10⁻² /hr in [6]; 3.46 ×10⁻² /min with Brain [12]. Further, the half-life is 40.1 h in [7]; 18.4 h in data set [8]; 14.8 h in data set [9]; 8.2 h in data set [10]; 0.777 h in [13]; 0.335 h in [14]. The k el in data set [11] was 0.000248 s⁻¹. In the data set with Brain [15], this molecule came in with an AUCt of 3767.9842 µg·min/g.
